TAAR1 antag = antagonists of human TAAR1; Q96RJ0; CHO RD-HGA16 TAAR1, Fluo-8 calcium fluorescence, antagonist; inhibition, % at 3 µM; 360,000 compounds, 1.5% hits; AID 624466;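 active means inhibition above a per-plate cutoff, the mean inhibition of test compounds on that plate plus 3 SD, cut at about 49% in these data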;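 further: 0% = DMSO plus EC80 beta-PEA response and 100% = DMSO alone without agonist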
Target sequence (Q96RJ0 whole entry, looked up): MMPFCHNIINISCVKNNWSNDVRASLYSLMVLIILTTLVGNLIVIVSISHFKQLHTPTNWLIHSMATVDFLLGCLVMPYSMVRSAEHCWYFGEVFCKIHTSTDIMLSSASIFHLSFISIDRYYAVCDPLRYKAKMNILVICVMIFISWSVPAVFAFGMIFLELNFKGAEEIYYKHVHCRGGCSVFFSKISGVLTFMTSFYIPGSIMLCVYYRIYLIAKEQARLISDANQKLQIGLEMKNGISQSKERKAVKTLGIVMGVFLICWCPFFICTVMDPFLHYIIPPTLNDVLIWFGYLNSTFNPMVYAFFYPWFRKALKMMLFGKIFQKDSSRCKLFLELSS
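Material: CHO RD-HGA16 cells bearing hTAAR1; compound dosing: one-point dosing, 3 µM nominal final; schedule: dye loading 75 min at 37 °C, then 30 min room temperature; measured by: calcium fluorescence with Fluo-8; control set: vehicle and agonist controls; replication: n of 1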
OX1R antag-1 = OX1R (human) antagonism. O43613. OX1R-expressing cells, FRET antagonist read-out. inhibition, % at 6.6 µM. 330,000 compounds, 1.8% hits; in the data active means inhibition mostly above about 38%, no sharp cut-off; inactive means mostly below about 40%;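 further: 0% = agonist challenge alone and 100% = reference antagonist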
NTR1 ag = NTR1 (human) agonism; NTR1-U2OS beta-arrestin-GFP spot imaging, agonist mode; 330,000 compounds, 0.17% hits; activation, % at 20 µM;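 active means activation at or above 40% of the spot to cytoplasm intensity ratio, with at least 20 cells analyzed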;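 further: 0% = DMSO without peptide and 100% = 100 nM NTR1 peptide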
Target sequence (P30989 whole entry, looked up): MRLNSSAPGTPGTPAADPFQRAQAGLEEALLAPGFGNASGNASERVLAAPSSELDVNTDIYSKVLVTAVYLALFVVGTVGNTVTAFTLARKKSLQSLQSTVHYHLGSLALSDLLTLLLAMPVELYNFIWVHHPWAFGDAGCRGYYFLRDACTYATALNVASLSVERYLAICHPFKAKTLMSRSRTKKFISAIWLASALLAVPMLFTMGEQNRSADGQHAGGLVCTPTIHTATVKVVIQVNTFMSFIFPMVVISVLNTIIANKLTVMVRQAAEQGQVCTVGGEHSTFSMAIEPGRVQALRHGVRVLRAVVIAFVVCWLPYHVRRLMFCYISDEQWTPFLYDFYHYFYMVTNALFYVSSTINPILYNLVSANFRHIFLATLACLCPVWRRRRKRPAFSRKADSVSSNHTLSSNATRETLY
TAAR1 agonist = agonists of human TAAR1. Q96RJ0. 360,000 compounds, 0.99% hits. activation, % at 3 µM. CHO RD-HGA16 TAAR1, Fluo-8 calcium fluorescence; vehicle wells 0%, saturating PEA agonist 100%;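 active means activation above the mean activation of all test compounds in the run plus 3 SD, cut at about 38% in these data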
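test system = CHO RD-HGA16 cells carrying human TAAR1 plus Gα16 | schedule = 17-24 h seeding, 75 min 37 °C dye, 30 min RT | compound dosing = 3 µM single concentration | control set = DMSO and PEA EC100 | replicates = n 1 | signal = Fluo-8 fluorescence, 5 s baseline then 140 s kinetic read | measure = percent activation vs PEA EC100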
OX1R antag-2 = human HCRTR1 antagonism; O43613; CHO/OX1R cells, Fluo-8 calcium fluorescence, orexin A; inhibition, % at 5 µM; 330,000 compounds, 0.43% hits; AID 434989;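 active means inhibition above its plate's threshold, mean inhibition of all tested compounds on the plate plus 3 SD, cut at about 37% in these data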;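 further: 0% = orexin A challenge wells and 100% = SB-334867-A antagonist wells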
CHO parental Ca = counter-screen for OX1R antagonists: effect in parental CHO cells | parental CHO-K1, ATP-induced calcium, Fluo-8 fluorescence | AID 463079 | 330,000 compounds, 0.63% hits | inhibition, % at 5.6 µM;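 active means inhibition above that plate's mean sample inhibition plus 3 SD, cut at about 26% in these data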;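 further: 0% = ATP-challenged DMSO wells and 100% = DMSO wells without ATP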
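test system = CHO parental line | reagent = ATP stimulus | measured by = intracellular calcium via Fluo-8 no-wash fluorescent dye | control set = ATP and no-ATP DMSO wells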
TAAR1 nonsel count = nonselective antagonism, TAAR1 counter-screen; shares compounds with TAAR1 antag; counterscreen cell line, calcium fluorescence, antagonist mode; inhibition, % at 3 µM; 2,400 compounds, 77% hits; AID 651780; in the data active means inhibition above about 22%;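 further: CHO-Ga16 host cells stimulated with ATP at an EC80 level; 0% = agonist EC80 plus vehicle and 100% = vehicle without agonist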
TAAR1 ant conf = human TAAR1 antagonism, confirmed; TAAR1-expressing cells, fluorescence antagonist read-out; inhibition, % at 3 µM; AID 651785; shares compounds with TAAR1 antag; 2,400 compounds, 40% hits; in the data active means inhibition above about 49%;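 further: CHO-Ga16 host cells challenged with agonist PEA near its EC80; 0% = agonist at EC80 plus vehicle and 100% = vehicle with no agonist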
Ga16 ag counter = nonselective Ga16 agonist in TAAR1 antagonist counter-screen; 2,400 compounds, 18% hits; activation, % at 3 µM; shares compounds with TAAR1 antag; Ga16-expressing cells, calcium fluorescence, agonist counterscreen; AID 651953; in the data active means activation above about 12%;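 further: 0% = vehicle wells and 100% = saturating stimulus response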
TAAR1 ag count = TAAR1 agonism, antagonist counter-screen. shares compounds with TAAR1 antag. hTAAR1 cell line, fluorescence activation, agonist mode. activation, % at 3 µM. 2,400 compounds, 2% hits. AID 651955; in the data active means activation above about 37%;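 further: CHO cells stably expressing TAAR1 with calcium dye readout; 0% = DMSO vehicle and 100% = full agonist response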
* = called active by the depositor; nt = no result given. In the library only some 4% were active in any assay of this set; here they are far more common.

SMILES	TAAR1 antag	OX1R antag-1	NTR1 ag	TAAR1 agonist	OX1R antag-2	CHO parental Ca	TAAR1 nonsel count	TAAR1 ant conf	Ga16 ag counter	TAAR1 ag count
COc1ccc(Cl)cc1Cn1c(C)c(C(=O)NCc2ccc3c(c2)OCCO3)sc1=O	56.1*	nt	nt	7.0	nt	nt	22.9*	38.6	6.6	6.8
COc1ccccc1C=NNC(=O)NN=Cc1ccccc1OC	-2.8	nt	nt	-1.0	nt	nt	nt	nt	nt	nt
O=C(COC(=O)COc1ccc(Cl)cc1Cl)NC1CCCCCC1	6.4	6.3	4.3	1.5	-17.6	-10.2	nt	nt	nt	nt
Cc1c(C(=O)Nc2cccc([N+](=O)[O-])c2)csc1-c1ccccc1	81.4*	72.2*	7.7	14.4	8.9	-4.1	37.2*	53.8*	3.8	-1.9
CCOc1ccc(C(C(=O)NC2CCCC2)N(C(=O)c2snc(C(N)=O)c2N)c2cccc(O)c2)cc1 (stereo unspecified)	98.6*	14.2	6.3	16.9	23.5	24.6	37.1*	80.9*	7.8	7.6
CCOC(=O)c1ccc(N2CCN(C(=O)c3ccccc3)CC2)c(NC(=O)c2ccco2)c1	45.3	13.4	1.0	6.1	-26.3	-19.6	nt	nt	nt	nt
COc1ccc(CN(C(=O)/C=C/c2ccco2)C2CCS(=O)(=O)C2)cc1OC (stereo unspecified)	0.4	15.8	-0.4	0.3	-16.4	1.7	nt	nt	nt	nt
Cc1ccc(/C=C2\SC(N3CCCCC3)=NC2=O)cc1	-17.6	16.4	2.4	0.7	-11.1	-13.7	nt	nt	nt	nt
COc1ccc(C(=O)N2CCN(c3ncccn3)CC2)cc1[N+](=O)[O-]	-8.4	-3.0	1.2	1.4	-11.0	-7.8	nt	nt	nt	nt
COc1ccc(-n2c(-c3ccc(Cl)cc3)c[n+]3c2CCc2ccccc2-3)cc1	5.0	5.5	0.0	9.7	-21.2	-2.9	nt	nt	nt	nt
COCCNC(=O)c1cccc(OC2CCN(Cc3ccc(Cl)c(F)c3)CC2)c1	-0.7	11.6	-0.1	2.6	-23.4	-20.5	nt	nt	nt	nt
O=C(NCc1cccc(Br)c1)c1cc(-c2ccccc2)nn1CC1CC(c2cccnc2)=NO1 (stereo unspecified)	55.9*	13.9	0.4	15.8	-19.0	-16.9	21.5*	29.1	3.8	0.8
COC(=O)[C@]12C[C@H](CC(=O)N3CCCC3)C(=O)N(Cc3ccc4c(c3)OCO4)C1=C[C@H](C(C)(C)C)O[C@@H]2C	-32.1	nt	nt	3.2	nt	nt	nt	nt	nt	nt
COc1cc(SC)ccc1C(=O)Nc1ccccc1C#N	49.8*	13.6	2.7	25.1	-16.0	-20.0	8.5	15.7	-0.5	-0.3
COc1cc(/C=N/NC(=O)c2cc(-c3cccc(OC(C)C)c3)nc3ccccc23)ccc1O	53.6*	12.4	4.7	1.0	-36.0	-49.1	15.8	48.0	3.9	11.3
CCOCCCn1c(SCc2nc3ccccc3s2)nc2ccccc2c1=O	49.0*	-0.5	6.3	11.7	-38.4	-34.7	18.9	38.2	6.3	23.3
COc1nc(N)c(C#N)c(-c2ccc(N(C)CCC#N)cc2)c1C#N	80.6*	11.9	6.4	25.6	9.1	-7.6	29.2*	52.3*	17.3*	22.4
COC(=O)[C@]12C[C@H](CC(=O)NCc3cccs3)C(=O)N(Cc3ccccc3)C1=C[C@H](C(C)(C)C)O[C@@H]2C	-34.9	nt	nt	-0.2	nt	nt	nt	nt	nt	nt
O=C(Nc1cccc(S(=O)(=O)C(F)F)c1)c1ccc(S(=O)(=O)N2CCCCC2)cc1	63.5*	20.8	3.1	15.4	-8.0	1.6	35.3*	36.6	9.2	3.8
O=C(COc1ccc([N+](=O)[O-])cc1)N1CCc2ccccc2C1	6.9	11.3	-0.4	0.1	-9.3	-0.4	nt	nt	nt	nt
O=C(N/N=C/c1ccco1)c1cccc([N+](=O)[O-])c1	42.4	30.7	13.0	-1.2	1.8	-8.1	nt	nt	nt	nt
CC(=O)C1=C(C)N(Cc2ccc(Cl)cc2)C(=S)NC1c1ccc(Cl)cc1 (stereo unspecified)	15.9	nt	nt	2.3	nt	nt	nt	nt	nt	nt
COc1cc(NC(=O)c2csc(-c3ccncc3)n2)cc(C(=O)Nc2cccc(C(F)(F)F)c2)c1	73.6*	26.9	-1.7	9.3	-21.4	-16.6	34.8*	55.2*	6.3	4.9
CC(=O)Nc1cccc(NC(=O)c2cc(-c3cccnc3)nc3ccc(Cl)cc23)c1	86.0*	38.0	5.5	14.4	-11.3	8.9	30.8*	55.2*	10.3	9.6
CC(C)Oc1ccccc1-c1cc(C(=O)N/N=C/c2cccnc2)c2ccccc2n1	49.6*	19.5	0.3	9.3	-23.4	-27.1	20.8	30.3	6.3	4.6
SMILES	TAAR1 antag	OX1R antag-1	NTR1 ag	TAAR1 agonist	OX1R antag-2	CHO parental Ca	TAAR1 nonsel count	TAAR1 ant conf	Ga16 ag counter	TAAR1 ag count
COc1ccc(N2CCN(c3nc(Cl)nc(Nc4ccc(F)cc4)n3)CC2)cc1	78.4*	0.7	21.4	1.7	-28.5	-14.7	27.0*	50.9*	9.8	16.7
CCCCCCCCN1C(=O)[C@H](CC(=O)NCc2cccs2)C[C@@]2(C(=O)OC)CCCCC=C12	-11.2	nt	nt	-2.0	nt	nt	nt	nt	nt	nt
C[C@@H]1CN([C@H](C)CO)C(=O)CCCn2cc(nn2)CO[C@H]1CN(C)C(=O)Nc1ccccc1	-17.4	nt	nt	2.2	nt	nt	nt	nt	nt	nt
O=C(c1cnc(N2CCN(c3ncccn3)CC2)c2ccccc12)N1CCN(c2ncccn2)CC1	59.3*	16.6	2.3	21.1	-22.2	-5.7	31.7*	49.4*	10.5	12.7
COc1ccc(NC(=O)OC[C@@H]2CSCCS(=O)(=O)N2)cc1	3.7	nt	nt	2.3	nt	nt	nt	nt	nt	nt
Cc1ccsc1C(=O)N1CCC1(C)C(=O)NCC(C)(C)C (stereo unspecified)	-4.6	nt	nt	1.0	nt	nt	nt	nt	nt	nt
COc1cc(C(=O)Nc2nc(-c3cccs3)cs2)cc(OC)c1OC	82.8*	48.8*	32.1	36.8	30.3	-1.3	44.6*	61.9*	15.9*	16.7
COc1cc2c(cc1NC(=O)COC(=O)Cn1cnc3ccccc31)oc1ccccc12	49.1*	nt	0.2	10.6	nt	nt	17.5	12.7	5.3	0.9
CC(=O)c1cc(Cl)ccc1OCc1cccc(S(=O)(=O)N2CCOCC2)c1	90.7*	30.0	2.8	14.4	-2.0	14.6	34.6*	55.1*	12.8*	9.3
O=C(NCc1ccc(F)cc1)c1ccc2c(c1)S(=O)(=O)c1ccccc1C2=O	51.9*	26.2	7.8	19.1	-31.8	-22.4	24.8*	40.4	7.2	13.4
COc1cccc(Nc2nc(-c3sc(NC(=O)c4ccco4)nc3C)cs2)c1	52.4*	18.6	6.6	16.3	-36.0	-14.3	21.6*	29.5	5.2	14.3

Compound activity from PubChem.
